Columns and labels:
[1] = system: Myc-induced oncogenic transformation in chicken embryo fibroblasts (CEF); assay type: cell-based; conditions: for IC95, inhibition of foci formation: Myc-induced foci in CEF; for inhibition of foci formation: at 20 μM; for inhibition of foci formation / EOT (efficiency of transformation, no inhibition = 1): Myc-induced, CEF; for EOT (efficiency of transformation, no inhibition = 1): tested at 20 μM
How it was run: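 Chicken embryo fibroblasts infected with the RCAS viral vector expressing transforming chicken cellular Myc. Test compound added at 20 μM. Cultures maintained for three weeks, then foci in each well counted manually by eye. Result expressed as efficiency of transformation (EOT), with no inhibition = 1. Active candidates re-tested in iterative rounds.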

[2] = system: Src-induced oncogenic transformation in CEF; assay type: cell-based, chicken; conditions: CEF infected with Prague strain of Rous sarcoma virus
Myc/Max dimerization = experiment: FRET assay for inhibition of Myc-Max dimerization; assay type: binding
CEF = experiment: Intrinsic cytotoxic activity for CEF; assay type: cell-based, chicken
[3] = system: Jun-induced oncogenic transformation in CEF; assay type: cell-based, chicken; conditions: CEF infected with avian sarcoma virus 17

Row | SMILES | IC95, inhibition of foci formation [1] [µM] | inhibition of foci formation [1] | EOT (efficiency of transformation, no inhibition = 1) [1] | inhibitory activity for foci formation induced by Src [2] | inhibition of Myc/Max dimerization (Myc/Max dimerization) | intrinsic cytotoxic activity for CEF (CEF) | inhibitory activity for foci formation induced by Jun [3]
1 | Cc1cc(C)c(S(=O)(=O)N[C@@H](CNC(=O)[C@@H]2CN(C(=O)CC3CCN(C(=O)OC(C)(C)C)CC3)C[C@H]2C(=O)O)C(=O)OC(C)(C)C)c(C)c1 [compound 3, mycmycin-1] | 20 | complete inhibition of foci formation | 0.05 | failed to exhibit inhibitory activity | most effective inhibition | neither possess an intrinsic cytotoxic acitivity | failed to exhibit inhibitory activity
2 | CNC(=O)[C@@H]1CN(C(=O)CCCCCNC(=O)OC(C)(C)C)C[C@H]1C(=O)NC[C@H](NS(=O)(=O)c1cc(Cl)sc1Cl)C(=O)OC(C)(C)C [compound 4, mycmycin-2] | 20 | complete inhibition of foci formation | 0.05 | failed to exhibit inhibitory activity | less effective inhibition | neither possess an intrinsic cytotoxic acitivity | failed to exhibit inhibitory activity
